Measured values taken from ChEMBL document CHEMBL3286120, “Design and synthesis of novel soluble 2,5-diketopiperazine derivatives as potential anticancer agents” (Eur J Med Chem, 2014).

What was measured:
NCI-H1975 [1] = assay: Cytotoxicity against human NCI-H1975 cells assessed as reduction in cell viability after 72 hrs by CCK8 assay; type: functional, cell-based; settings: Homo sapiens, NCI-H1975, 72 h; read-out: IC50
Outline: (§1)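 Cells kept in RPMI or DMEM with 10% FBS and 1% penicillin/streptomycin at 37 °C in 5% CO2. Seeded at 400-800 cells/well in 384-well plates and exposed to varying compound concentrations, with solution-only control, for 72 h. CCK8 reagent added, then absorbance read at 450 nm. Plinabulin and TSA were positive controls. Mean SD of three experiments.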

[2] = Cytotoxicity against human HuH7 cells assessed as reduction in cell viability after 72 hrs by CCK8 assay; type: functional, cell-based, Huh-7; settings: Homo sapiens, Huh-7, 72 h; read-out: IC50; outline: as §1
MCF7 = assay: Cytotoxicity against human MCF7 cells assessed as reduction in cell viability after 72 hrs by CCK8 assay; type: functional, cell-based; settings: Homo sapiens, MCF7, 72 h; read-out: IC50; outline: as §1
K562 [3] = assay: Cytotoxicity against human K562 cells assessed as viable cells at 5 uM after 48 hrs by CCK8 assay relative to control; type: functional; settings: K562, 48 h, read-out: Activity
Outline: (§2)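 Viability of U937, K562 and H1975 cells cultured in RPMI or DMEM with 10% FBS and 1% penicillin/streptomycin at 37 °C in 5% CO2. Cells treated at two fixed concentrations (5 or 10) for 24 or 48 h. Viable cells measured by CCK8 and expressed relative to control. Mean SD of three experiments.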

NCI-H1975 [4] = assay: Cytotoxicity against human NCI-H1975 cells assessed as viable cells at 5 uM after 24 hrs by CCK8 assay relative to control; type: functional; settings: NCI-H1975, 24 h, read-out: Activity; outline: as §2
K562 [5] = assay: Cytotoxicity against human K562 cells assessed as viable cells at 5 uM after 24 hrs by CCK8 assay relative to control; type: functional; settings: K562, 24 h, read-out: Activity; outline: as §2
K562 [6] = assay: Cytotoxicity against human K562 cells assessed as viable cells at 10 uM after 48 hrs by CCK8 assay relative to control; type: functional; settings: K562, 48 h, read-out: Activity; outline: as §2
K562 [7] = assay: Cytotoxicity against human K562 cells assessed as reduction in cell viability after 72 hrs by CCK8 assay; type: functional, cell-based; settings: Homo sapiens, K562, 72 h; read-out: IC50; outline: as §1
U-937 [8] = assay: Cytotoxicity against human U937 cells assessed as viable cells at 10 uM after 48 hrs by CCK8 assay relative to control; type: functional; settings: U-937, 48 h, read-out: Activity; outline: as §2
U-937 [9] = assay: Cytotoxicity against human U937 cells assessed as viable cells at 5 uM after 24 hrs by CCK8 assay relative to control; type: functional; settings: U-937, 24 h, read-out: Activity; outline: as §2
[10] = Cytotoxicity against human BGC823 cells assessed as reduction in cell viability after 72 hrs by CCK8 assay; type: functional, cell-based, BGC-823; settings: Homo sapiens, BGC-823, 72 h; read-out: IC50; outline: as §1
NCI-H1975 [11] = assay: Cytotoxicity against human NCI-H1975 cells assessed as viable cells at 5 uM after 48 hrs by CCK8 assay relative to control; type: functional; settings: NCI-H1975, 48 h, read-out: Activity; outline: as §2
U-937 [12] = assay: Cytotoxicity against human U937 cells assessed as viable cells at 10 uM after 24 hrs by CCK8 assay relative to control; type: functional; settings: U-937, 24 h, read-out: Activity; outline: as §2
A549 = assay: Cytotoxicity against human A549 cells assessed as reduction in cell viability after 72 hrs by CCK8 assay; type: functional, cell-based; settings: Homo sapiens, A549, 72 h; read-out: IC50; outline: as §1
U-937 [13] = assay: Cytotoxicity against human U937 cells assessed as viable cells at 5 uM after 48 hrs by CCK8 assay relative to control; type: functional; settings: U-937, 48 h, read-out: Activity; outline: as §2
U-937 [14] = assay: Cytotoxicity against human U937 cells assessed as reduction in cell viability after 72 hrs by CCK8 assay; type: functional, cell-based; settings: Homo sapiens, U-937, 72 h; read-out: IC50; outline: as §1
HL-60 = assay: Cytotoxicity against human HL60 cells assessed as reduction in cell viability after 72 hrs by CCK8 assay; type: functional, cell-based; settings: Homo sapiens, HL-60, 72 h; read-out: IC50; outline: as §1
NCI-H1975 [15] = assay: Cytotoxicity against human NCI-H1975 cells assessed as viable cells at 10 uM after 48 hrs by CCK8 assay relative to control; type: functional; settings: NCI-H1975, 48 h, read-out: Activity; outline: as §2
HeLa = assay: Cytotoxicity against human HeLa cells assessed as reduction in cell viability after 72 hrs by CCK8 assay; type: functional, cell-based; settings: Homo sapiens, HeLa, 72 h; read-out: IC50; outline: as §1
K562 [16] = assay: Cytotoxicity against human K562 cells assessed as viable cells at 10 uM after 24 hrs by CCK8 assay relative to control; type: functional; settings: K562, 24 h, read-out: Activity; outline: as §2
NCI-H1975 [17] = assay: Cytotoxicity against human NCI-H1975 cells assessed as viable cells at 10 uM after 24 hrs by CCK8 assay relative to control; type: functional; settings: NCI-H1975, 24 h, read-out: Activity; outline: as §2
MOLT-4 = assay: Cytotoxicity against human MOLT4 cells assessed as reduction in cell viability after 72 hrs by CCK8 assay; type: functional, cell-based; settings: Homo sapiens, MOLT-4, 72 h; read-out: IC50; outline: as §1

With `C=CCn1c(=O)/c(=C\c2cccc(Cl)c2Cl)[nH]c(=O)/c1=C\c1ccccc1OC` the IC50 (NCI-H1975 [1]) was 4500 nM, the IC50 [2] was 1200 nM and the IC50 (MCF7) was 2100 nM. The viability at 5 µM (K562 [3]) was 24.2%, the viability at 5 µM (NCI-H1975 [4]) was 107% and the viability at 5 µM (K562 [5]) was 104%. It also gave a viability at 10 µM (K562 [6]) of 14.9%, an IC50 (K562 [7]) of 900 nM and a viability at 10 µM (U-937 [8]) of 1.3%. It also gave a viability at 5 µM (U-937 [9]) of 7%, an IC50 [10] of 2200 nM and a viability at 5 µM (NCI-H1975 [11]) of 42.7%. The viability at 10 µM (U-937 [12]) was 8.7%, the IC50 (A549) was 2300 nM and the viability at 5 µM (U-937 [13]) was 0.9%. For the same molecule, the IC50 (U-937 [14]) was 500 nM, the IC50 (HL-60) was 2000 nM and the viability at 10 µM (NCI-H1975 [15]) was 42.6%. It also gave an IC50 (HeLa) of 1600 nM, a viability at 10 µM (K562 [16]) of 103% and a viability at 10 µM (NCI-H1975 [17]) of 98.9%. For the same molecule, the IC50 (MOLT-4) was 1200 nM.
